Measured values from ChEMBL document CHEMBL1165858, “Synthesis and biological evaluation of beta-chloro vinyl chalcones as inhibitors of TNF-alpha and IL-6 with antimicrobial activity” (Eur J Med Chem, 2010).
In brackets after ≈: the same amount, converted by molar mass. Activity calls are given as the source filed them. No cut-off for these calls is given here.

Tests used:
[1] = Cytotoxicity against […] at 10 uM; type: cell-based
[2] = system: Trichoderma viride; assay: Antibacterial activity against Trichoderma viride TT after 72 hrs by disc diffusion method; type: functional; details: for MIC: Trichoderma viride, TT, 72 h
Procedure, shortened: (§1)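 Agar disc diffusion against fungi. Fungi were maintained on potato dextrose agar at (25 ± 2) °C for five days before use. Compounds were dissolved in DMSO (10 mg/mL initial solutions) and loaded on discs placed on freshly seeded plates alongside a solvent control disc. Plates were held at 4 °C for 24 h for diffusion, then incubated at 37 ± 5 °C for 72 h. Zones of inhibition (mm) and MICs were recorded.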

[3] = system: Candida albicans; assay: Antibacterial activity against Candida albicans NCIM 3100 after 72 hrs by disc diffusion method; type: functional; details: for MIC: Candida albicans, NCIM 3100, 72 h; procedure, shortened: as §1
[4] = system: Aspergillus niger; assay: Antibacterial activity against Aspergillus niger NCIM 545 after 72 hrs by disc diffusion method; type: functional; details: for MIC: Aspergillus niger, NCIM 545, 72 h; procedure, shortened: as §1
[5] = system: Penicillium chrysogenum; assay: Antibacterial activity against Penicillium chrysogenum NCIM 707 after 72 hrs by disc diffusion method; type: functional; details: for MIC: Penicillium chrysogenum, NCIM 707, 72 h; procedure, shortened: as §1
[6] = system: Escherichia coli; assay: Antibacterial activity against Escherichia coli NCIM 2065 at > 100 […] after 24 hrs by disc diffusion method; type: functional, organism-based
[7] = system: Klebsiella pneumoniae; assay: Antibacterial activity against Klebsiella pneumoniae NCIM 5082 at > 100 […] after 24 hrs by disc diffusion method; type: functional, organism-based
[8] = system: Bacillus subtilis; assay: Antibacterial activity against Bacillus subtilis NCIM 2546 at > 100 […] after 24 hrs by disc diffusion method; type: functional, organism-based
[9] = system: THP-1; assay: Antiinflammatory activity in human THP1 cells assessed as inhibition of LPS-induced IL-6 secretion at 10 uM treated 30 mins before LPS challenge measured after 24 hrs by ELISA relative to control; type: functional
Procedure, shortened: (§2)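 THP-1 cells were grown in RPMI 1640 with 10% FBS and penicillin/streptomycin, then differentiated with PMA. Compound or vehicle (0.5% DMSO) was added for 30 min at 37 °C, followed by LPS (E. coli 0127:B8, final 1 µg/mL). After 24 h at 37 °C in 5% CO2, TNF-α and IL-6 in the supernatants were quantified by ELISA. Values are the mean of n = 2.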

[10] = system: Staphylococcus aureus; assay: Antibacterial activity against Staphylococcus aureus NCIM 2120 at > 100 […] after 24 hrs by disc diffusion method; type: functional, organism-based
[11] = system: THP-1; assay: Antiinflammatory activity in human THP1 cells assessed as inhibition of LPS-induced TNFalpha secretion at 10 uM treated 30 mins before LPS challenge measured after 24 hrs by ELISA relative to control; type: functional; procedure, shortened: as §2
[12] = system: Aspergillus fumigatus; assay: Antibacterial activity against Aspergillus fumigatus NCIM 902 after 72 hrs by disc diffusion method; type: functional; details: for MIC: Aspergillus fumigatus, NCIM 902, 72 h; procedure, shortened: as §1
[13] = system: Proteus vulgaris; assay: Antibacterial activity against Proteus vulgaris NCIM 2813 at > 100 […] after 24 hrs by disc diffusion method; type: functional, organism-based
[14] = system: Bacillus subtilis; assay: Antibacterial activity against Bacillus subtilis NCIM 2546 after 24 hrs by disc diffusion method; type: functional; details: for MIC: Bacillus subtilis, NCIM 2546, 24 h
Procedure, shortened: (§3)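 Paper disc diffusion (6.25 mm Whatman no.1 discs, dry-heat sterilized at 140 °C for 1 h) loaded with compounds at different concentrations in DMSO. Discs were placed in triplicate on nutrient agar seeded with fresh bacterial culture and incubated at 37 °C for 24 h, with solvent and growth controls. Zones of inhibition (mm) and MIC, the concentration completely inhibiting growth, were recorded.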

[15] = system: Proteus vulgaris; assay: Antibacterial activity against Proteus vulgaris NCIM 2813 after 24 hrs by disc diffusion method; type: functional; details: for MIC: Proteus vulgaris, NCIM 2813, 24 h; procedure, shortened: as §3
[16] = system: Escherichia coli; assay: Antibacterial activity against Escherichia coli NCIM 2065 after 24 hrs by disc diffusion method; type: functional; details: for MIC: Escherichia coli, NCIM 2065, 24 h; procedure, shortened: as §3
[17] = system: Klebsiella pneumoniae; assay: Antibacterial activity against Klebsiella pneumoniae NCIM 5082 after 24 hrs by disc diffusion method; type: functional; details: for MIC: Klebsiella pneumoniae, NCIM 5082, 24 h; procedure, shortened: as §3
[18] = system: Staphylococcus aureus; assay: Antibacterial activity against Staphylococcus aureus NCIM 2120 after 24 hrs by disc diffusion method; type: functional; details: for MIC: Staphylococcus aureus, NCIM 2120, 24 h; procedure, shortened: as §3
[19] = system: Penicillium chrysogenum; assay: Antibacterial activity against Penicillium chrysogenum NCIM 707 at > 100 […] after 72 hrs by disc diffusion method; type: functional, organism-based
[20] = system: Candida albicans; assay: Antibacterial activity against Candida albicans NCIM 3100 at > 100 […] after 72 hrs by disc diffusion method; type: functional, organism-based
[21] = system: Aspergillus niger; assay: Antibacterial activity against Aspergillus niger NCIM 545 at > 100 […] after 72 hrs by disc diffusion method; type: functional, organism-based

Compound	Activity [1]	inhibition zone (IZ) [2] [mm]	MIC [2] [µg/mL]	inhibition zone (IZ) [3] [mm]	inhibition zone (IZ) [4] [mm]	MIC [4] [µg/mL]	inhibition zone (IZ) [5] [mm]	MIC [5] [µg/mL]	inhibition at 10 µM [9] [%]	inhibition at 10 µM [11] [%]	inhibition zone (IZ) [12] [mm]	MIC [12] [µg/mL]	inhibition zone (IZ) [14] [mm]	MIC [14] [µg/mL]	inhibition zone (IZ) [15] [mm]	inhibition zone (IZ) [16] [mm]	inhibition zone (IZ) [17] [mm]	MIC [17] [µg/mL]	inhibition zone (IZ) [18] [mm]	MIC [18] [µg/mL]	other results
GENTAMICIN [listing 1 of 2 here]	Non-toxic	–	–	–	–	–	–	–	–	–	–	–	–	–	–	–	–	–	–	–	–
COc1cc(OC)cc(/C(Cl)=C/C=C/C(=O)c2c(O)cc(OC)cc2OC)c1	Non-toxic	14	50 (≈ 124 µM)	12	16	50 (≈ 124 µM)	15	50 (≈ 124 µM)	45	13	14	50 (≈ 124 µM)	–	–	–	–	–	–	–	–	MIC [6]: inactive; MIC [7]: inactive; MIC [8]: inactive; MIC [10]: inactive; MIC [13]: inactive
COc1cc(O)c(C(=O)/C=C/C=C(\Cl)c2ccc(Cl)cc2)c(OC)c1	Non-toxic	15	50 (≈ 132 µM)	12	16	50 (≈ 132 µM)	12	–	74	13	17	25 (≈ 65.9 µM)	20	25 (≈ 65.9 µM)	15	15	18	25 (≈ 65.9 µM)	18	25 (≈ 65.9 µM)	MIC [15]: 50 µg/mL (≈ 132 µM); MIC [16]: 50 µg/mL (≈ 132 µM)
COc1cc(O)c(C(=O)/C=C/C=C(\Cl)c2ccc(Cl)cc2Cl)c(OC)c1	Non-toxic	18	25 (≈ 60.4 µM)	10	10	–	17	25 (≈ 60.4 µM)	67	0	17	50 (≈ 121 µM)	17	50 (≈ 121 µM)	19	14	15	50 (≈ 121 µM)	19	25 (≈ 60.4 µM)	MIC [15]: 25 µg/mL (≈ 60.4 µM); MIC [16]: 50 µg/mL (≈ 121 µM)
GENTAMICIN [listing 2 of 2 here]	–	–	–	–	–	–	–	–	–	–	–	–	24	–	18	–	22	–	–	–	–
COc1cc(O)c(C(=O)/C=C/C=C(\Cl)c2ccc(C)cc2)c(OC)c1	Non-toxic	13	–	–	–	–	–	–	36	17	10	–	15	50 (≈ 139 µM)	19	12	18	25 (≈ 69.7 µM)	16	50 (≈ 139 µM)	MIC [15]: 25 µg/mL (≈ 69.7 µM); MIC [19]: inactive; MIC [20]: inactive; MIC [21]: inactive
OC(Cn1cncn1)(Cn1cncn1)c1ccc(F)cc1F [FLUCONAZOLE]	–	22	25 (≈ 81.6 µM)	18	20	25 (≈ 81.6 µM)	22	25 (≈ 81.6 µM)	–	–	20	25 (≈ 81.6 µM)	–	–	–	–	–	–	–	–	MIC [3]: 25 µg/mL (≈ 81.6 µM)
COc1cc(O)c(C(=O)/C=C/C=C(\Cl)c2ccc(Br)cc2)c(OC)c1	Non-toxic	18	25 (≈ 59 µM)	14	14	50 (≈ 118 µM)	18	25 (≈ 59 µM)	58	8	20	25 (≈ 59 µM)	18	25 (≈ 59 µM)	12	15	20	25 (≈ 59 µM)	14	50 (≈ 118 µM)	MIC [3]: 25 µg/mL (≈ 59 µM); MIC [16]: 50 µg/mL (≈ 118 µM)
COc1cccc(/C(Cl)=C/C=C/C(=O)c2c(O)cc(OC)cc2OC)c1	Non-toxic	16	50 (≈ 133 µM)	13	16	50 (≈ 133 µM)	17	25 (≈ 66.7 µM)	39	11	16	50 (≈ 133 µM)	–	–	–	10	14	50 (≈ 133 µM)	15	50 (≈ 133 µM)	–
COc1cc(O)c(C(=O)/C=C/C=C(\Cl)c2ccccc2Cl)c(OC)c1	Non-toxic	14	50 (≈ 132 µM)	–	16	50 (≈ 132 µM)	16	50 (≈ 132 µM)	43	17	14	50 (≈ 132 µM)	16	50 (≈ 132 µM)	20	14	18	25 (≈ 65.9 µM)	16	50 (≈ 132 µM)	MIC [15]: 25 µg/mL (≈ 65.9 µM); MIC [20]: inactive; MIC [16]: 50 µg/mL (≈ 132 µM)
CC1(C)S[C@@H]2[C@H](NC(=O)Cc3ccccc3)C(=O)N2[C@H]1C(=O)O [PENICILLIN G]	Non-toxic	–	–	–	–	–	–	–	–	–	–	–	22	25 (≈ 74.8 µM)	22	18	21	25 (≈ 74.8 µM)	20	25 (≈ 74.8 µM)	MIC [15]: 25 µg/mL (≈ 74.8 µM); MIC [16]: 25 µg/mL (≈ 74.8 µM)
C[C@@H]1C[C@H]2[C@@H]3CCC4=CC(=O)C=C[C@]4(C)[C@@]3(F)[C@@H](O)C[C@]2(C)[C@@]1(O)C(=O)CO [DEXAMETHASONE]	Non-toxic	–	–	–	–	–	–	–	90	69	–	–	–	–	–	–	–	–	–	–	–
COc1cc(O)c(C(=O)/C=C/C=C(\Cl)c2ccc(F)cc2)c(OC)c1	Non-toxic	16	50 (≈ 138 µM)	10	17	25 (≈ 68.9 µM)	14	50 (≈ 138 µM)	83	16	14	50 (≈ 138 µM)	22	25 (≈ 68.9 µM)	18	16	14	50 (≈ 138 µM)	14	50 (≈ 138 µM)	MIC [15]: 25 µg/mL (≈ 68.9 µM); MIC [16]: 50 µg/mL (≈ 138 µM)
COc1ccc(/C(Cl)=C/C=C/C(=O)c2c(O)cc(OC)cc2OC)c(OC)c1	Non-toxic	10	–	–	–	–	14	50 (≈ 124 µM)	33	0	10	–	–	–	–	–	13	–	14	50 (≈ 124 µM)	MIC [20]: inactive; MIC [6]: inactive; MIC [21]: inactive; MIC [8]: inactive; MIC [13]: inactive
